Activity calls are given as the source filed them. The rule behind the calls is not given here.
Assays:
[1] = biological target: Somatostatin receptor type 1 (Homo sapiens, UniProt P30872); experiment: Displacement of [125I][LTT]SRIF28 from human cloned sst1 receptor by autoradiography
[2] = biological target: Somatostatin receptor type 5 (Homo sapiens, UniProt P35346); experiment: Displacement of [125I][LTT]SRIF28 from human cloned sst5 receptor by autoradiography
[3] = biological target: Somatostatin receptor type 4 (Homo sapiens, UniProt P31391); experiment: Displacement of [125I][LTT]SRIF28 from human cloned sst4 receptor by autoradiography
Somatostatin receptor type 4, sequence (P31391 whole entry): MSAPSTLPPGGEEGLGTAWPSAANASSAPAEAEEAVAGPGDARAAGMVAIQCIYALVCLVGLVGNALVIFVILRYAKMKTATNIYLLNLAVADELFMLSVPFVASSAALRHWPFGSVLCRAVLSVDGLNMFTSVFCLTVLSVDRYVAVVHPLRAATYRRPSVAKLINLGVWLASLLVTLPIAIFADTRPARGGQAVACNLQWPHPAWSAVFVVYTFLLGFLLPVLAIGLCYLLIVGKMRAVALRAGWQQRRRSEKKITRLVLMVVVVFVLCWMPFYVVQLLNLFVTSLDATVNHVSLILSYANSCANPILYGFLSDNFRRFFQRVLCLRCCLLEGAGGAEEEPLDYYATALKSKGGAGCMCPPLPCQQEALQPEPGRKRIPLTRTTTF

[4] = biological target: Somatostatin receptor type 3 (Homo sapiens, UniProt P32745); experiment: Displacement of [125I][LTT]SRIF28 from human cloned sst3 receptor by autoradiography
Somatostatin receptor type 3, sequence (P32745 whole entry): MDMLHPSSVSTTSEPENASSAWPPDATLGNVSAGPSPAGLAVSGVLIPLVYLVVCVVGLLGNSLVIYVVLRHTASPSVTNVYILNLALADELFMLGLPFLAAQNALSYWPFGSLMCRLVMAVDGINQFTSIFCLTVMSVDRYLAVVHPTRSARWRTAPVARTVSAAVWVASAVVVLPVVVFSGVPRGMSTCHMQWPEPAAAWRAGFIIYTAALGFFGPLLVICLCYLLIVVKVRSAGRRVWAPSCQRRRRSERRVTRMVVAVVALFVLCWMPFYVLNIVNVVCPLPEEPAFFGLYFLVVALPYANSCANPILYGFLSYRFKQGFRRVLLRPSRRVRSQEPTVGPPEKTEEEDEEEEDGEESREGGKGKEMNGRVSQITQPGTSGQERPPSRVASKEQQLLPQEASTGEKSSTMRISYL

[5] = biological target: T1, Somatostatin receptor type 2 (Homo sapiens, UniProt P30874); experiment: Displacement of [125I][LTT]SRIF28 from human cloned sst2 receptor by autoradiography
T1 sequence (P30874 whole entry): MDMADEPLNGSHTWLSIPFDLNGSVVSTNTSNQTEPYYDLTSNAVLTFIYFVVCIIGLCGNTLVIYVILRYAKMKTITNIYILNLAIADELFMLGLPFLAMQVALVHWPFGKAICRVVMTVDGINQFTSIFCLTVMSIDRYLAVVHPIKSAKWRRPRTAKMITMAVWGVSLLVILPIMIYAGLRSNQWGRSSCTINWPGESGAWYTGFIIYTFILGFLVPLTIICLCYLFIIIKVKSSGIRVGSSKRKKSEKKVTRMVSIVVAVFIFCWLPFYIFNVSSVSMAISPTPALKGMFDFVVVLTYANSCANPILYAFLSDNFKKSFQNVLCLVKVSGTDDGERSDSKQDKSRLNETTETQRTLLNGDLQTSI

[6] = biological target: T1, Somatostatin receptor type 2; experiment: Antagonist activity at T7 epitope tagged human cloned sst2 expressed in HEK293 cells assessed as intracellular calcium release upto 10 uM; format: functional, cell-based
Outline: (§1)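 HEK-sst2 cells seeded on poly-D-lysine, cultured 1 day, loaded with Fluo-4NW dye (assay buffer HBSS/20 mM HEPES, 2.5 mM probenecid) 30 min 37 °C plus 30 min RT. Analogues alone up to 10 μM, or [Tyr3]-octreotide with 100-fold excess analogue; fluorescence (ex 485/em 520 nm) recorded 60 s at RT; percentage of ionomycin (25 μM) maximum over baseline; ≥3 experiments in triplicate.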

[7] = biological target: T1, Somatostatin receptor type 2; experiment: Antagonist activity at T7 epitope tagged human cloned sst2 expressed in HEK293 cells assessed as [Tyr3]octreotide-induced intracellular calcium release upto 10 uM; format: functional, cell-based; outline: as §1
[8] = biological target: T1, Somatostatin receptor type 2; experiment: Antagonist activity at T7 epitope tagged human cloned sst2 receptor expressed in HEK293 cells assessed as inhibition of [Tyr3]octreotide-induced receptor internalization upto 10 uM; format: functional, cell-based
Outline: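 Surface T7-tagged sst2 on HEK-sst2 cells labelled with anti-T7 antibody 2 h RT in DMEM-LH, then cells exposed 30 min at 37 °C to analogue (alone up to 10 μM or with [Tyr3]-octreotide), fixed in 3% paraformaldehyde, probed with HRP anti-mouse IgG, ABTS read at OD405; surface receptor as % of untreated; mean ± SEM, three experiments in duplicate.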

Somatostatin receptor type 5, sequence (P35346 whole entry): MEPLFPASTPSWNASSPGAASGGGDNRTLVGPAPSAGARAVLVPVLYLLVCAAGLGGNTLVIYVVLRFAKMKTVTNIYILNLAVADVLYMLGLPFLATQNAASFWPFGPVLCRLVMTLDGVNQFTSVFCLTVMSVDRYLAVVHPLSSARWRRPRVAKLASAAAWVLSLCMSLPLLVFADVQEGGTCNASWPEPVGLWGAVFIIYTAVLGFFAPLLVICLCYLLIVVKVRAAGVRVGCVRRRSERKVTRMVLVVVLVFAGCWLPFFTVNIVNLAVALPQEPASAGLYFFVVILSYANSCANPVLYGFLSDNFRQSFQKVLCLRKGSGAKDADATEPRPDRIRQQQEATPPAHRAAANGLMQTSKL
Somatostatin receptor type 1, sequence (P30872 whole entry): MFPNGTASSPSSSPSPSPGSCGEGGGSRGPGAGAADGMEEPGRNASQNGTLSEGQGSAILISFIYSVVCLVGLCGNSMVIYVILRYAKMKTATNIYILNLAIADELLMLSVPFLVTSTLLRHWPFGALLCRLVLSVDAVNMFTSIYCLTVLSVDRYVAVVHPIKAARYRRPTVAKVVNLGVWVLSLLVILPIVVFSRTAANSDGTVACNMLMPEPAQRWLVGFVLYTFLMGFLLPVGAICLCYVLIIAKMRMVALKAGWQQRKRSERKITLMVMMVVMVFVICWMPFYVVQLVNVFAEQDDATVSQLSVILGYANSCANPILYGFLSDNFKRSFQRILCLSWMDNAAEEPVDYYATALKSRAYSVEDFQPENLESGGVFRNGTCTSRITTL

IC50 [1] | IC50 [2] | IC50 [3] | IC50 [4] | IC50 [5] | Activity [6] | Activity [7] | Activity [8] | SMILES
> 1000 nM | > 1000 nM | > 1000 nM | > 1000 nM |  |  |  |  | C[C@@H](O)[C@@H]1NC(=O)[C@H](CCCCN)NC(=O)[C@@H](Cc2ccc(NC(N)=O)cc2)NC(=O)[C@H](Cc2ccc(NC(=O)[C@@H]3CC(=O)NC(=O)N3)cc2)NC(=O)[C@H](NC(=O)[C@H](Cc2ccc(Cl)cc2)NC(=O)CN2CCN(CC(=O)O)CCN(CC(=O)O)CCN(CC(=O)O)CC2)CSSC[C@@H](C(=O)N[C@H](Cc2ccc(O)cc2)C(N)=O)NC1=O
> 1000 nM | > 1000 nM | 455 nM | > 1000 nM | 1.2 nM |  |  |  | C[C@@H](O)[C@@H]1NC(=O)[C@H](CCCCN)NC(=O)[C@@H](Cc2c[nH]c3ccccc23)NC(=O)[C@H](Cc2ccc(O)c(I)c2)NC(=O)[C@H](NC(=O)[C@H](Cc2ccc([N+](=O)[O-])cc2)NC(=O)CN2CCN(CC(=O)O)CCN(CC(=O)O)CCN(CC(=O)O)CC2)CSSC[C@@H](C(=O)N[C@H](Cc2ccc(O)cc2)C(N)=O)NC1=O
> 1000 nM | 320 nM | > 1000 nM | 162 nM | 27 nM |  |  |  | C[C@@H](O)[C@@H]1NC(=O)[C@H](CCCCN)NC(=O)[C@@H](Cc2c[nH]c3ccccc23)NC(=O)[C@H](Cc2ccc(NC(N)=O)cc2)NC(=O)[C@H](NC(=O)[C@@H](N)Cc2ccc(Cl)cc2)CSSC[C@@H](C(=O)N[C@@H](Cc2ccc(NC(=O)[C@@H]3CC(=O)NC(=O)N3)cc2)C(N)=O)NC1=O
> 1000 nM | > 1000 nM | > 1000 nM | > 1000 nM | 1.7 nM |  |  |  | C[C@@H](O)[C@@H]1NC(=O)[C@H](CCCCN)NC(=O)[C@@H](Cc2ccc(NC(N)=O)cc2)NC(=O)[C@H](Cc2ccc(NC(=O)[C@@H]3CC(=O)NC(=O)N3)cc2)NC(=O)[C@H](NC(=O)[C@H](Cc2ccc(Cl)cc2)NC(=O)CN2CCN(CC(=O)O)CCN(CC(=O)O)CCN(CC(=O)O)CC2)CSSC[C@@H](C(=O)N[C@@H](Cc2ccc3ccccc3c2)C(N)=O)NC1=O
> 1000 nM | > 1000 nM | > 1000 nM | 83 nM | 2.4 nM |  |  |  | C[C@@H](O)[C@@H]1NC(=O)[C@H](CCCCN)NC(=O)[C@@H](Cc2ccc(NC(N)=O)cc2)NC(=O)[C@H](Cc2ccc(NC(=O)[C@@H]3CC(=O)NC(=O)N3)cc2)NC(=O)[C@H](NC(=O)[C@@H](N)Cc2ccc(Cl)cc2)CSSC[C@@H](C(=O)N[C@@H](Cc2ccc3ccccc3c2)C(N)=O)NC1=O
> 1000 nM | 895 nM | 728 nM | 88 nM | 40 nM |  |  |  | C[C@@H](O)[C@@H]1NC(=O)[C@H](CCCCN)NC(=O)[C@@H](Cc2c[nH]c3ccccc23)NC(=O)[C@H](Cc2ccc(NC(N)=O)cc2)NC(=O)[C@H](NC(=O)[C@H](Cc2ccc(Cl)cc2)NC(=O)CCOCCOCCOCCNC(=O)CN2CCN(CC(=O)O)CCN(CC(=O)O)CCN(CC(=O)O)CC2)CSSC[C@@H](C(=O)N[C@@H](Cc2ccc3ccccc3c2)C(N)=O)NC1=O
 |  |  |  |  | inactive | Active | Active | C[C@@H](O)[C@@H]1NC(=O)[C@H](CCCCN)NC(=O)[C@@H](Cc2c[nH]c3ccccc23)NC(=O)[C@H](Cc2ccc(NC(N)=O)cc2)NC(=O)[C@H](NC(=O)[C@@H](Cc2ccc(Cl)cc2)NC(=O)CN2CCN(CC(=O)O)CCN(CC(=O)O)CCN(CC(=O)O)CC2)CSSC[C@@H](C(=O)N[C@@H](Cc2ccc3ccccc3c2)C(N)=O)NC1=O
 |  |  |  |  | inactive | Active | Active | C[C@@H](O)[C@@H]1NC(=O)[C@H](CCCCN)NC(=O)[C@@H](Cc2c[nH]c3ccccc23)NC(=O)[C@H](Cc2ccc(NC(N)=O)cc2)NC(=O)[C@H](NC(=O)[C@@H](Cc2ccc(Cl)cc2)NC(=O)CCNC(=O)CN2CCN(CC(=O)O)CCN(CC(=O)O)CCN(CC(=O)O)CC2)CSSC[C@@H](C(=O)N[C@@H](Cc2ccc3ccccc3c2)C(N)=O)NC1=O
